In the library only some 27% were active in any assay of this set; here they are far more common.
HIV Rev-RRE inh: HIV-1 Rev-RRE binding inhibitors, primary screen, biochemical, FRET, protein-RNA interaction. P05866. Rev peptide-RRE RNA binding. inhibition, % at 8 µM. 97,000 tested, 0.79% active. AID 704, 2007;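 active = inhibition above the screen-wide mean plus 3 SD, cut at about 35% in these data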
Target sequence (P05866 whole entry, looked up): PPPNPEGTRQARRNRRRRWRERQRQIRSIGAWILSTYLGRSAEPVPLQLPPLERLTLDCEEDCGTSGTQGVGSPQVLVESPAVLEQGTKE
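System: Cy5-labelled duplex RRE RNA binding fluorescein-labelled HIV Rev peptide; Signal: fluorescein-to-Cy5 FRET, 480 nm excitation; Also added: labelled Rev peptide; Compound: one concentration, 8 µM nominal; Buffer or medium: HEPES pH 7.5 salt buffer with EDTA; Read-out: % inhibition of FRET ratio versus controls; Schedule: 5 min preincubation and 15 min binding, 25 °C.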
Cav32 inh: Cav3.2 calcium influx blockers – cell-based, Fluo-4 calcium fluorescence, FDSS, MLSMR library, primary screen. Voltage-dependent T-type calcium channel subunit alpha-1H (Homo sapiens), O95180. Cav3.2-expressing cells; stronger effect = lower value. B-score at 10 µM. 100,000 tested, 4% active. AID 449739, 2010;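 active = single-dose well whose peak fluorescence ratio is a statistical outlier from its plate by either plate-standardised score or position-corrected B-score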
CYP2C9 inhib: blockers of cytochrome P450 2C9 activity – biochemical, luminescence, ADME assay, primary screen; AID 777, 2007; inhibition, % at 5 µM; P11712; 96,000 tested, 20% active; CYP2C9 Supersomes, luciferin-H conversion;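 active = blocking of liver enzyme CYP2C9 beyond about 50% at 5 µM, limit read from the data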
Target sequence (P11712 whole entry, looked up): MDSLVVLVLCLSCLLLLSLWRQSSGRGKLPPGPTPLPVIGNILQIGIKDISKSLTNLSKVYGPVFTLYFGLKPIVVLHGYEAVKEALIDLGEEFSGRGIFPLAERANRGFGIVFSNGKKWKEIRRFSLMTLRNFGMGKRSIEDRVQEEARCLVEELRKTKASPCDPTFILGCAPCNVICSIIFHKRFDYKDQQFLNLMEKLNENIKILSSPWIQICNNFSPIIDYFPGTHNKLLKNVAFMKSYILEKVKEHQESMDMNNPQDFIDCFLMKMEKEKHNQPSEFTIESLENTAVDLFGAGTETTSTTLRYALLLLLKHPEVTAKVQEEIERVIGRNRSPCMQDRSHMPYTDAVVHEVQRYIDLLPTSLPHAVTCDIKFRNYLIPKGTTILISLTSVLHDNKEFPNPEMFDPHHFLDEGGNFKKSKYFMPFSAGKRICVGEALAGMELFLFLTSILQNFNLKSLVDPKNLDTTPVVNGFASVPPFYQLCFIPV
CYP2C9 activ: human CYP2C9 activators, primary screen, biochemical, luminescence; recombinant CYP2C9, luciferin-H conversion; stronger effect = higher value; factor 1 = untreated enzyme, 0 = blocked; activation factor at 5 µM; 96,000 tested, 1.4% active; AID 1024, 2008;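 active = activation factor of 2 or more for CYP2C9 at a 5 µM dose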
CYP2C19 inhib: blockers of cytochrome P450 2C19 activity – biochemical, luminescence, ADME assay, primary screen | P33261 | CYP2C19 Supersomes, luciferin-H EGE luminescence, 30 min | 96,000 tested, 21% active | AID 778, 2007 | inhibition, % at 5 µM;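 active = CYP2C19 inhibition above a set limit at 5 µM in the primary screen, cut at about 50% in these data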
CYP2C19 activ: human CYP2C19 activators, primary screen, biochemical, luminescence; Cytochrome P450 2C19 (Homo sapiens), P33261; recombinant CYP2C19, luciferin-H EGE luminescence; stronger effect = higher value; 0 = fully inhibited enzyme, 1 = untreated enzyme; activation factor at 5 µM; 96,000 tested, under 10 active;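 active = activation factor of at least 2 at 5 µM in the primary screen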
Numbers stand for hits; . = inactive; / = no result shown.

SMILES	HIV Rev-RRE inh	Cav32 inh	CYP2C9 inhib	CYP2C9 activ	CYP2C19 inhib	CYP2C19 activ
Cc1ccc(CN2CCNC(=O)C2CC(=O)O)o1 (stereo not given)	.	.	.	.	.	.
CC(C)OC(=O)CSc1nc2ccccc2s1	.	.	.	.	.	.
CCOC(=O)c1c(NC(=O)OC)sc(C(=O)N(CC)CC)c1C	.	.	67	.	56	.
COc1cc(OC)nc(NC(=O)COC(=O)C2CCCCC2)n1	.	.	.	.	.	.
COC(=O)CCC(=O)c1oc2ccccc2c1N	.	.	.	.	84.0	.
O=c1c2ccccc2nc(SCc2nnc(-c3ccccc3)o2)n1-c1ccccc1	/	.	95	.	.	.
CCCOc1ccccc1NC(=O)c1ccc(N)cc1	.	.	.	2.7	.	.
O=C(CSc1nc2ccccc2nc1SCC(=O)N1CCCCC1)N1CCCCC1	.	.	95	.	.	.
Cn1c(=O)c2ncn(CC(=O)Nc3ccc4oc(-c5cccc6ccccc56)nc4c3)c2n(C)c1=O	.	/	/	/	/	/
COc1ccc(N2CCN(C(=O)CC(NC(N)=O)c3cccc(Oc4ccccc4)c3)CC2)cc1 (stereo not given)	.	-5.5	.	.	64	.
CCCn1c(SCC(=O)NC)nnc1C(C)C	.	.	.	.	.	.
CCCn1c(N2CCN(Cc3cccc(C)c3)CC2)nc2c1c(=O)[nH]c(=O)n2C	.	.	.	.	90	.
CCc1ccc2c(COn3nnc4ccc(S(=O)(=O)N(C)C)cc43)cc(=O)oc2c1	.	.	.	.	.	.
CCCn1nnc(NC(=O)c2sc3ccccc3c2Cl)n1	.	.	.	.	61	.
COCCNCCOc1ccccc1-c1ccccc1	.	.	.	.	59	.
N#Cc1c(-c2ccc(Cl)cc2)ccn2nc(C3CCCCC3)nc12	.	.	85	.	.	.
COC(=O)c1[nH]c2cc(OC)ccc2c1N	.	.	.	.	.	.
O=c1cc(N2CCCC2)[nH]c(=O)n1-c1ccc(Cl)cc1	.	.	/	/	/	/
COc1ccccc1OCc1csc(NC(=O)c2ccco2)n1	/	.	.	.	.	.
Cc1nc(-c2ccccc2)nc2[nH]c(C(C)C)cc(=O)c12	.	.	81	.	.	.
CCCCOc1c(Br)cc(/C=C2\N=C(C)OC2=O)cc1OCC	.	.	.	.	.	.
CCC(=O)Nc1ccccc1C(=O)OCC(=O)c1ccc2ccccc2c1	.	.	69	.	90	.
CCOC(=O)CN1C(=O)C(CC)Oc2ccccc21 (stereo not given)	.	.	.	.	.	.
Cc1ccc(S(=O)(=O)N[C@@H](Cc2ccccc2)C(=O)CCl)cc1	/	.	/	/	/	/
Cc1nc2c(-c3ccccc3)c(C)nn2c(C)c1CCC(=O)NC(C)CCc1ccco1 (stereo not given)	.	-5.65	.	.	52.0	.
SMILES	HIV Rev-RRE inh	Cav32 inh	CYP2C9 inhib	CYP2C9 activ	CYP2C19 inhib	CYP2C19 activ
Nc1ccc(C(=O)Nc2ccc3nc(-c4cccnc4)[nH]c3c2)cc1	.	/	.	.	.	.
Cc1ccc(-c2nsc3c(N4CCC(C(N)=O)CC4)ncnc23)cc1	/	/	.	.	.	.
CC(=O)NC1C(=O)N(C)c2ccc(Br)cc21 (stereo not given)	.	.	.	.	.	.
O=C1[C@H]2[C@H](C=CC[C@H]2C(=O)N2CCN(c3ccccc3)CC2)CCN1Cc1ccc(Cl)c(Cl)c1	/	.	/	/	/	/
Cc1c(OCc2ccccc2)c(=O)ccn1Cc1ccccc1	.	.	.	.	68.0	.
CCCC[n+]1ccn(-c2nc3ccccc3nc2[N-]S(=O)(=O)c2ccccc2)c1	.	.	.	.	.	.
O=C(N/N=C\c1ccc(COc2ccc([N+](=O)[O-])cc2)o1)c1cccc(Cl)c1	.	-7.6	60	.	.	.
CC(=O)c1cc(F)c(N2CCN(C(=O)COc3ccccc3F)CC2)cc1C	.	.	/	/	/	/
COc1cccc(OC)c1C(=O)N1CCN(S(=O)(=O)c2ccccc2)CC1	.	/	74	.	53	.
c1cn(CCCNc2ncnc3sc4c(c23)CCC4)cn1	/	.	97	.	100	.
Cc1cccc(CN2C(=O)N/C(=C/c3cc(C)n(-c4ccccn4)c3C)C2=O)c1	.	.	98	.	.	.
O=C(COC(=O)c1ccc2ccccc2n1)Nc1ncc(C(F)(F)F)cc1Cl	.	.	50.7	.	58.3	.
O=C(c1ccccc1)N1CCN(Cc2c[nH]c3ccccc23)CC1	.	.	.	.	64.8	.
Nc1cc(N)nc(SCC(=O)N2CCCCC2)n1	.	.	52	.	.	.
CCOC(=O)C1=C(C)Nc2ccc(C)cc2S1	.	.	.	.	66	.
COC(=O)c1nn(C23CC4CC(CC(C4)C2)C3)c2c1C(=O)N(c1ccc(Br)cc1)C2=O	.	.	.	.	.	.
O=C(c1ccccc1NS(=O)(=O)c1ccc(F)cc1)N1CCCC1	.	.	.	.	.	.
Nc1ccccc1N1CCN(C(=O)c2ccccc2)CC1	.	.	/	/	/	/
O=C1CC(c2ccccc2)Cc2nc(N3CCc4ccccc4C3)ncc21 (stereo not given)	.	-6.2	64	.	.	.
C=CCOC(=O)c1cc(-c2ccc(/C=C3\C(=O)NC(=O)C(C#N)=C3C)o2)ccc1Cl	.	/	61.0	.	.	.
Cc1occc1C(=O)NC1CCCc2ccccc21 (stereo not given)	.	.	.	.	71	.
Nc1nnc(-c2ccccc2)c(-c2ccccc2)n1	.	.	.	.	.	.
CCOc1ccc(C(=O)OCn2nnc3ccccc3c2=O)cc1OC	/	.	.	.	.	.
N#Cc1c(N)c(C(=O)c2ccccc2)n2c1CCC2	.	.	.	.	51	.
COc1ccc(N(CN2C(=O)C3C4C=CC(C4)C3C2=O)C(=O)c2ccco2)cc1 (stereo not given)	.	/	/	/	/	/
c1ccc(-c2nc(NCc3cccnc3)c3ccccc3n2)cc1	.	.	65	.	.	.
O=C1CC2(CCCC2)Oc2ccccc21	/	.	/	/	/	/
CCc1ccc(NC(=O)CSc2nnc(CNC(=O)c3c(F)cccc3Cl)o2)cc1	.	.	52.5	.	.	.
CC1=NN(Cc2ccccc2)C(=O)C1C(c1ccccc1)C(C#N)C#N (stereo not given)	.	.	.	.	.	.
Cc1ccc(S(=O)(=O)Nc2nc3ccc(S(=O)(=O)N4CCCC4)cc3s2)cc1	.	.	98	.	.	.
